From ChEMBL document CHEMBL1641559, “Facile synthesis and biological evaluation of 3,3-diphenylpropanoyl piperazines as T-type calcium channel blockers” (Bioorg Med Chem Lett, 2011) come the findings set out here.

T1 sequence (O43497 whole entry): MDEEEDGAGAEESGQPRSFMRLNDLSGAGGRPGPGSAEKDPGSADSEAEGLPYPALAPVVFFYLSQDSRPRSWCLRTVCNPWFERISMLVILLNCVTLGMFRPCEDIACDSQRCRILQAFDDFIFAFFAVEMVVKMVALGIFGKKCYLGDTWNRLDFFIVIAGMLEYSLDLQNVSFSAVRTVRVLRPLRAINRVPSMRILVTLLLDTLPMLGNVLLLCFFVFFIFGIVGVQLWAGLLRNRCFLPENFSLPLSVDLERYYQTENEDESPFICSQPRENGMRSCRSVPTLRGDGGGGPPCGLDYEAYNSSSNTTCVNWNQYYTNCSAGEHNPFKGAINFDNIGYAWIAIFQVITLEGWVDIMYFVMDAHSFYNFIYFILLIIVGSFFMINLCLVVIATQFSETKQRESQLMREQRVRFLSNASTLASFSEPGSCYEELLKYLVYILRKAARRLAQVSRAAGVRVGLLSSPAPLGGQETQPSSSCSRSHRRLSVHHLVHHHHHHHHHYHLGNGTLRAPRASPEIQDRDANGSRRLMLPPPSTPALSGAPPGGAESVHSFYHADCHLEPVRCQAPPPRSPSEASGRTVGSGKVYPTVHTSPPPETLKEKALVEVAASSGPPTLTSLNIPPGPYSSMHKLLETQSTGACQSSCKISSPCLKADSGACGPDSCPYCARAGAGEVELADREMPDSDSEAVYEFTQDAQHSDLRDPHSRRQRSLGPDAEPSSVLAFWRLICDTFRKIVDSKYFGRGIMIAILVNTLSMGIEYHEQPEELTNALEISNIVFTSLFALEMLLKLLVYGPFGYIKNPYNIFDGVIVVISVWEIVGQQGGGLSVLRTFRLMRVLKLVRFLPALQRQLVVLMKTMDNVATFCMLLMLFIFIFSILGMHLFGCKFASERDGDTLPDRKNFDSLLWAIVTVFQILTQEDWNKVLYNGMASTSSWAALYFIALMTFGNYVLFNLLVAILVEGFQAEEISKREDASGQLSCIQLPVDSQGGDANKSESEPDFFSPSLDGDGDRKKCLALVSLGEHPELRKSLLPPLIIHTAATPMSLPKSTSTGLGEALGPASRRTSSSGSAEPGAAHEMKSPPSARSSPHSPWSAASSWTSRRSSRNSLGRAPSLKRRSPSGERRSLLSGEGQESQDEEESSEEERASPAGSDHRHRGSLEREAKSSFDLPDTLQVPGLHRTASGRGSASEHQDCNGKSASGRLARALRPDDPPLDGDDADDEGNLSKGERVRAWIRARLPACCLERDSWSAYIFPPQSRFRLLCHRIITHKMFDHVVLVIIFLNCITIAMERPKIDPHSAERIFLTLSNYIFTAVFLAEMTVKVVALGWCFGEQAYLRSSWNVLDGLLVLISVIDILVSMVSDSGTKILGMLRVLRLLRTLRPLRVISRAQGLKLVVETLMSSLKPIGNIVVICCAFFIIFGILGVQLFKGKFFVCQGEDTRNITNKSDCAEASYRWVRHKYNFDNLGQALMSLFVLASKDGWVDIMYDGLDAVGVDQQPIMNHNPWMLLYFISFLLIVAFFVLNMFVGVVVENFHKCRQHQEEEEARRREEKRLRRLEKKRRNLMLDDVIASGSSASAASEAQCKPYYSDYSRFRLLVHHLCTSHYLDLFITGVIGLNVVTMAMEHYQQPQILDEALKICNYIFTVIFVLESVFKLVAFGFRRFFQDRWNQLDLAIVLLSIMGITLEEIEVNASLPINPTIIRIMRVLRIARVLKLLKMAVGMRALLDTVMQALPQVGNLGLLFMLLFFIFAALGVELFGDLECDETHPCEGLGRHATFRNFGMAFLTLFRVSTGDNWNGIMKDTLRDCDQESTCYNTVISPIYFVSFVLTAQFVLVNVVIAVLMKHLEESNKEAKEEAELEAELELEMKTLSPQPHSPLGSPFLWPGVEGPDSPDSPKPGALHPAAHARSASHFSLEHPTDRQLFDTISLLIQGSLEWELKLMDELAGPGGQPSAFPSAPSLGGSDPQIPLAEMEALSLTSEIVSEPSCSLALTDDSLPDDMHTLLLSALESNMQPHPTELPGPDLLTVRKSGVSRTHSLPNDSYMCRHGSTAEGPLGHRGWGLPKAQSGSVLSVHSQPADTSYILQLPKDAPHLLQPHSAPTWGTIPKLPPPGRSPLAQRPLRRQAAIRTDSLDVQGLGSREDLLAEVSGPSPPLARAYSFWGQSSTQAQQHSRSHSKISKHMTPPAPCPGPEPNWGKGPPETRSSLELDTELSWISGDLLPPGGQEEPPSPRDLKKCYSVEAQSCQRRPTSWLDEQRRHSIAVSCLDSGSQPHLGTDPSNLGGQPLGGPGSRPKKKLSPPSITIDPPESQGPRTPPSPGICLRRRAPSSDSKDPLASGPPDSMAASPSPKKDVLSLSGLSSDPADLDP

The target of the first assay is T1, Voltage-dependent T-type calcium channel subunit alpha-1G (Homo sapiens, UniProt O43497). Kind of assay: Inhibition of T-type alpha1G calcium channel expressed in HEK293 cells assessed as Kcl-induced depolarization at 10 uM. Type of assay: cell-based. Put shortly:
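HEK293 cells stably expressing alpha1G plus Kir2.1, grown in DMEM/10% FBS with penicillin, streptomycin, geneticin and puromycin at 37 °C, 5% CO2; seeded 4 × 10^4 cells/well, used next day. Loaded 60 min at room temperature with 5 µM fluo3/AM and 0.001% Pluronic F-127 in Hepes buffer (pH 7.4). Channels activated by 70 mM KCl with 10 mM CaCl2; rise in intracellular Ca2+ read by FDSS6000 fluorescence.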
Consider `O=C(O)c1coc(CN2CCN(C(=O)CC(c3ccc(F)cc3)c3ccc(C(F)(F)F)cc3)CC2)n1` (centres undefined), for which the inhibition is 3.62%.

Consider `O=C(O)c1coc(CN2CCN(C(=O)CC(c3ccc(F)cc3)c3ccc(Cl)cc3)CC2)n1` (centres undefined), for which the inhibition worked out at 3.62%. On the same count and under the same terms, with `Cc1ccc2nc(CN3CCN(C(=O)CC(c4ccccc4)c4ccc(C(F)(F)F)cc4)CC3)oc2c1` (centres undefined) the figure was 22.4%; with `COc1ccc(C(CC(=O)N2CCN(Cc3nc4ccc(C)cc4o3)CC2)c2ccccc2)cc1` (centres undefined), 63.5%.

In the case of `O=C(O)c1coc(CN2CCN(C(=O)CC(c3ccc(F)cc3)c3ccc(F)cc3)CC2)n1`, the inhibition was 3.84%. The same measure, in the same setting: the figure for `COc1ccc(C(CC(=O)N2CCN(Cc3nc4ccc(C)cc4o3)CC2)c2ccc(F)cc2)cc1` (centres undefined) is 23.3%.

In the case of `COC(=O)c1coc(CN2CCN(C(=O)CC(c3ccccc3)c3ccc(C(F)(F)F)cc3)CC2)n1` (centres undefined), the inhibition came out at 60.4%. Consider `COC(=O)c1coc(CN2CCN(C(=O)CC(c3ccc(F)cc3)c3cccc(F)c3)CC2)n1` (centres undefined), for which the inhibition was 44.5%. Same read-out and setting: the figure for `O=C(CC(c1ccc(Br)cc1)c1cccc(F)c1)N1CCN(Cc2nc(CO)co2)CC1` (centres undefined) is 21.3%.

In the case of `Cc1ccc2nc(CN3CCN(C(=O)CC(c4ccc(Cl)cc4)c4cccc(F)c4)CC3)oc2c1` (centres undefined), the inhibition is 32.2%. With `Cc1ccc2nc(CN3CCN(C(=O)CC(c4ccc(F)cc4)c4ccc(F)cc4)CC3)oc2c1`, the inhibition came to 30.9%.

In the case of `COC(=O)c1coc(CN2CCN(C(=O)CC(c3ccc(F)cc3)c3ccc(OC)cc3)CC2)n1` (centres undefined), the inhibition was 24.5%. On the same count and under the same terms, with `COC(=O)c1coc(CN2CCN(C(=O)CC(c3ccc(Br)cc3)c3cccc(F)c3)CC2)n1` (centres undefined) the figure was 36.6%; with `O=C(O)c1coc(CN2CCN(C(=O)CC(c3ccc(F)cc3)c3ccc(Br)cc3)CC2)n1` (centres undefined), 5.42%; with `COc1ccc(C(CC(=O)N2CCN(Cc3nc(C(=O)O)co3)CC2)c2ccc(F)cc2)cc1` (centres undefined), 7.68%. The same measure, in the same setting: the figure for `O=C(CC(c1ccc(Br)cc1)c1cccc(F)c1)N1CCN(Cc2nc(C(=O)N3CCOCC3)co2)CC1` (centres undefined) is 44.6%; for `COC(=O)c1coc(CN2CCN(C(=O)CC(c3ccc(C(F)(F)F)cc3)c3cccc(F)c3)CC2)n1` (centres undefined) it is 57.6%.

Take `COC(=O)c1coc(CN2CCN(C(=O)CC(c3ccccc3)c3ccc(OC)cc3)CC2)n1` (centres undefined): the inhibition was 22.8%. In the case of `COC(=O)c1coc(CN2CCN(C(=O)CC(c3ccc(F)cc3)c3ccc(F)cc3)CC2)n1`, the inhibition was determined as 33.5%. Turning to `O=C(CC(c1ccc(F)cc1)c1cccc(F)c1)N1CCN(Cc2nc(CO)co2)CC1` (centres undefined), the inhibition was determined as 13.7%.

Regarding `COC(=O)c1coc(CN2CCN(C(=O)CC(c3ccccc3)c3ccc(Cl)cc3)CC2)n1` (centres undefined), the inhibition worked out at 35%. Still for that read-out and setting: the figure for `COc1ccc(C(CC(=O)N2CCN(Cc3nc(C(=O)N4CCOCC4)co3)CC2)c2cccc(F)c2)cc1` (centres undefined) is 19.7%; for `Cc1ccc2nc(CN3CCN(C(=O)CC(c4ccc(F)cc4)c4cccc(F)c4)CC3)oc2c1` (centres undefined) it is 44.9%; for `O=C(CC(c1ccc(Cl)cc1)c1cccc(F)c1)N1CCN(Cc2nc(CO)co2)CC1` (centres undefined) it is 19.2%.

Regarding `Cc1ccc2nc(CN3CCN(C(=O)CC(c4ccccc4)c4ccc(F)cc4)CC3)oc2c1` (centres undefined), the inhibition is 42.7%. On the same count and under the same terms, the figure for `COC(=O)c1coc(CN2CCN(C(=O)CC(c3ccc(OC)cc3)c3cccc(F)c3)CC2)n1` (centres undefined) is 25.5%; for `COc1ccc(C(CC(=O)N2CCN(Cc3nc4ccc(C)cc4o3)CC2)c2cccc(F)c2)cc1` (centres undefined) it is 52%; for `COC(=O)c1coc(CN2CCN(C(=O)CC(c3ccc(F)cc3)c3ccc(C(F)(F)F)cc3)CC2)n1` (centres undefined) it is 51.8%. The same measure, in the same setting: the figure for `Cc1ccc2nc(CN3CCN(C(=O)CC(c4ccc(F)cc4)c4ccc(Cl)cc4)CC3)oc2c1` (centres undefined) is 15.5%; for `Cc1ccc2nc(CN3CCN(C(=O)CC(c4ccc(F)cc4)c4ccc(Br)cc4)CC3)oc2c1` (centres undefined) it is 11.2%; for `COC(=O)c1coc(CN2CCN(C(=O)CC(c3ccc(F)cc3)c3ccc(Cl)cc3)CC2)n1` (centres undefined) it is 45.1%. The same measure, in the same setting: with `Cc1ccc2nc(CN3CCN(C(=O)CC(c4ccc(C(F)(F)F)cc4)c4cccc(F)c4)CC3)oc2c1` (centres undefined) the figure was 26.4%.

As to `COC(=O)c1coc(CN2CCN(C(=O)CC(c3ccc(F)cc3)c3ccc(Br)cc3)CC2)n1` (centres undefined), the inhibition is 42.1%. On the same count and under the same terms, with `COC(=O)c1coc(CN2CCN(C(=O)CC(c3ccccc3)c3ccc(Br)cc3)CC2)n1` (centres undefined) the figure was 42.8%; with `O=C(CC(c1ccc(Cl)cc1)c1cccc(F)c1)N1CCN(Cc2nc(C(=O)N3CCOCC3)co2)CC1` (centres undefined), 48.6%.

As for `Cc1ccc2nc(CN3CCN(C(=O)CC(c4ccc(Br)cc4)c4cccc(F)c4)CC3)oc2c1` (centres undefined), the inhibition was 18%. On the same count and under the same terms, with `Cc1ccc2nc(CN3CCN(C(=O)CC(c4ccccc4)c4ccc(Cl)cc4)CC3)oc2c1` (centres undefined) the figure was 25.9%; with `O=C(CC(c1ccc(C(F)(F)F)cc1)c1cccc(F)c1)N1CCN(Cc2nc(CO)co2)CC1` (centres undefined), 19.2%. Regarding `O=C(CC(c1ccc(C(F)(F)F)cc1)c1cccc(F)c1)N1CCN(Cc2nc(C(=O)N3CCOCC3)co2)CC1` (centres undefined), the inhibition was 53.4%. The same measure, in the same setting: the figure for `Cc1ccc2nc(CN3CCN(C(=O)CC(c4ccccc4)c4ccc(Br)cc4)CC3)oc2c1` (centres undefined) is 13.6%; for `COC(=O)c1coc(CN2CCN(C(=O)CC(c3ccccc3)c3ccc(F)cc3)CC2)n1` (centres undefined) it is 27.7%; for `O=C(CC(c1ccc(F)cc1)c1cccc(F)c1)N1CCN(Cc2nc(C(=O)N3CCOCC3)co2)CC1` (centres undefined) it is 36.9%.

In the case of `COC(=O)c1coc(CN2CCN(C(=O)CC(c3ccc(Cl)cc3)c3cccc(F)c3)CC2)n1` (centres undefined), the inhibition came to 24.5%. Same read-out and setting: the figure for `COc1ccc(C(CC(=O)N2CCN(Cc3nc(CO)co3)CC2)c2cccc(F)c2)cc1` (centres undefined) is 4.9%. Same read-out and setting: the figure for `Cc1ccc2nc(CN3CCN(C(=O)CC(c4ccc(F)cc4)c4ccc(C(F)(F)F)cc4)CC3)oc2c1` (centres undefined) is 9.84%.

Another assay concerns the target T1, Voltage-dependent T-type calcium channel subunit alpha-1G. Kind of assay: Inhibition of T-type alpha1G calcium channel. A digest of the protocol: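 HEK293 cells stably expressing α1G and Kir2.1 were seeded at 4 × 10⁴ cells/well and used the next day. They were loaded with 5 µM fluo3/AM and 0.001% Pluronic F-127 for 60 min at room temperature in Hepes buffer (pH 7.4). Channels were activated by 70 mM KCl depolarization in buffer containing 10 mM CaCl₂, and the rise in intracellular Ca²⁺ was read by fluorescence (FDSS6000).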
For the molecule `O=c1[nH]c2ccccc2n1C1CCN(CCCC(c2ccc(F)cc2)c2ccc(F)cc2)CC1` [PIMOZIDE], the Kd was determined as 0.04 µM.

Another assay deals with Voltage-gated inwardly rectifying potassium channel KCNH2 (Homo sapiens, UniProt Q12809). Description: Inhibition of human hERG.
Voltage-gated inwardly rectifying potassium channel KCNH2, sequence (Q12809 whole entry): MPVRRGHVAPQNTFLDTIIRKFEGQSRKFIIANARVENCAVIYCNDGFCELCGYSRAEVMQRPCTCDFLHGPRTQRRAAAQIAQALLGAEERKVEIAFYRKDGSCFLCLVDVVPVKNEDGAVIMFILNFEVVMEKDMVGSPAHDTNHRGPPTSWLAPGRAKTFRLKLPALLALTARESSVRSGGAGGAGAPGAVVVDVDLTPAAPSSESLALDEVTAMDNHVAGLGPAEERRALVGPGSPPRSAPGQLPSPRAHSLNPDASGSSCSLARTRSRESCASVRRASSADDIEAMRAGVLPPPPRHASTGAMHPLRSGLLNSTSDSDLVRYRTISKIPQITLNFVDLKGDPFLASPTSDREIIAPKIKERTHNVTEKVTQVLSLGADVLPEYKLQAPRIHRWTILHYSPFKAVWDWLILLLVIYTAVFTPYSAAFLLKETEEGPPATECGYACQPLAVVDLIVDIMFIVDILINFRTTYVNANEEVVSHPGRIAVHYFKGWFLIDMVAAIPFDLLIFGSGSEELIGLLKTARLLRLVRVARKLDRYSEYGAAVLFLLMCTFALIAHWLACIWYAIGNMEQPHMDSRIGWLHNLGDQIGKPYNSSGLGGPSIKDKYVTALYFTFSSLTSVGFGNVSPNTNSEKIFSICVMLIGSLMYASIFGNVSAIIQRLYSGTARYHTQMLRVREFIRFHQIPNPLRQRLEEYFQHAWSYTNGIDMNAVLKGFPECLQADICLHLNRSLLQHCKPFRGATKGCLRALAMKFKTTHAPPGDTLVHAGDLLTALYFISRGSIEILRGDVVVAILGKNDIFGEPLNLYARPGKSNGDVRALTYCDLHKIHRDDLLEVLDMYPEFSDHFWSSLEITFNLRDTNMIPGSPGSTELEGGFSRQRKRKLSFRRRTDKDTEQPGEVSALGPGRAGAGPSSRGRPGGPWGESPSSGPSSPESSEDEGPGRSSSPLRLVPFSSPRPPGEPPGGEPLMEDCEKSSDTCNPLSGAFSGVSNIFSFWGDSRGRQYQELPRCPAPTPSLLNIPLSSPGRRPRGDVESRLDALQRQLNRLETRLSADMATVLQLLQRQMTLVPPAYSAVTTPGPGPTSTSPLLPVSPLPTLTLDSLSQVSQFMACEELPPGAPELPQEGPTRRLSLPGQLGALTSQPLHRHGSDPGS
On to `COC(=O)c1coc(CN2CCN(C(=O)CC(c3ccc(F)cc3)c3ccc(Br)cc3)CC2)n1` (centres undefined), for which it took 2.23 µM to reach half-maximal inhibition (IC50).

A further assay deals with T1, Voltage-dependent T-type calcium channel subunit alpha-1G. Description: Inhibition of T-type alpha1G calcium channel expressed in HEK293 cells by whole-cell patch-clamp method.
Turning to `COc1ccc(C(CC(=O)N2CCN(Cc3nc4ccc(C)cc4o3)CC2)c2ccccc2)cc1` (centres undefined), the IC50 is 2.48 µM. As to `COC(=O)c1coc(CN2CCN(C(=O)CC(c3ccccc3)c3ccc(C(F)(F)F)cc3)CC2)n1` (centres undefined), the IC50 worked out at 17 µM. As for `Cc1ccc2nc(CN3CCN(C(=O)CC(c4ccccc4)c4ccc(F)cc4)CC3)oc2c1` (centres undefined), the IC50 is 1.29 µM. As for `COC(=O)c1coc(CN2CCN(C(=O)CC(c3ccc(F)cc3)c3ccc(C(F)(F)F)cc3)CC2)n1` (centres undefined), the half-inhibitory concentration (IC50) turned out to be 1.73 µM. On the same count and under the same terms, the figure for `COC(=O)c1coc(CN2CCN(C(=O)CC(c3ccc(F)cc3)c3ccc(Cl)cc3)CC2)n1` (centres undefined) is 8.8 µM; for `COC(=O)c1coc(CN2CCN(C(=O)CC(c3ccc(F)cc3)c3ccc(Br)cc3)CC2)n1` (centres undefined) it is 0.83 µM; for `COC(=O)c1coc(CN2CCN(C(=O)CC(c3ccccc3)c3ccc(Br)cc3)CC2)n1` (centres undefined) it is 21.1 µM.
